Pf Dd2 growth – blocks growth of Plasmodium falciparum Dd2 parasites. P. falciparum Dd2 growth, SYBR Green, 72 h; active compounds read low. activity change, % at 10 µM. actives 2.3% (n = 94,000). AID 1159554; in the data active means activity change below about -80%; inconclusive means no clear call, values can overlap the other calls
GASC1 inh – inhibitors of human demethylase GASC-1 KDM4C. GST-KDM4C 2-372, H3K9me3 peptide, LANCE TR-FRET. actives 0.15% (n = 96,000). Q9H3R0. inhibition, % at 12.5 µM;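 active means mean replicate inhibition above about 25%, with at least 55% of replicates also reaching it, limit read from the data, passing the limit was not always enough; inconclusive means only one of those two conditions met; inactive means neither condition met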
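Material: GST-tagged GASC-1 (JMJD2C) catalytic fragment, aa 2-372. Input: enzyme final amount 10 nM. Medium: HEPES buffer, pH 7.5, plus ascorbate. Reagent: H3K9me3 peptide substrate, Fe(II), 2-oxoglutarate. Doses: single dose. Times: reaction 30 min RT, detection step 1 h RT. Measured by: LANCE TR-FRET. Evaluation: Fall in 671/618 emission ratio as inhibition.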
IDH1 R132H inh – IDH1 R132H (human) inhibition. O75874. IDH1 R132H reductase, diaphorase/resazurin fluorescence, 60 min. inhibition, % at 10 µM. actives 0.18% (n = 70,000); in the data active means inhibition above about 34%; inconclusive means no clear call, values can overlap the other calls; inactive means below about 11%
Target sequence (O75874 whole entry R132H): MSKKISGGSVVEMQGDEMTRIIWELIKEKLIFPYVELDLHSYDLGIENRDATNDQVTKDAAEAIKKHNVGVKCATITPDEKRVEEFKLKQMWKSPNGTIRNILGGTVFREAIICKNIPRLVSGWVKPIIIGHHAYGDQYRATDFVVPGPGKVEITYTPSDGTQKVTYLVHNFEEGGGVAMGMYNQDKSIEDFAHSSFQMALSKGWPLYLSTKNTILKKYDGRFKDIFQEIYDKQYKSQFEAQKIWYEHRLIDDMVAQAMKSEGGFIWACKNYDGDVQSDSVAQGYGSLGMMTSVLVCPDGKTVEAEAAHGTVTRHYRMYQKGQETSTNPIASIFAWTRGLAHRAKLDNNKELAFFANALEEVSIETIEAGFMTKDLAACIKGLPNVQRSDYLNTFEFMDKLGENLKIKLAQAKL
Each line names hits and unclear results; the compound was inactive in the other large screens. This excerpt belongs to a sample that is enriched for hits.

CC(C)NC(=O)N1[C@H](C#N)[C@H](c2ccccc2-c2ccc(F)cc2)[C@@H]1CO	Pf Dd2 growth -89.8 (no result: IDH1 R132H inh)
COCC(=O)Nc1ccc2c(c1)C(=O)N(C)C[C@H](OC)[C@H](C)CN(Cc1cccc(F)c1)[C@@H](C)CO2	Pf Dd2 growth -82
CCCNC(=O)N1CCC2(CC1)CN(C(=O)c1ccncc1)[C@H](CO)c1[nH]c3cc(OC)ccc3c12	none (no result: IDH1 R132H inh)
C[C@@H]1CN([C@@H](C)CO)C(=O)c2cc(NS(=O)(=O)c3ccc(F)cc3)ccc2O[C@@H](C)CCCCO[C@@H]1CN(C)C(=O)Nc1ccc(C(F)(F)F)cc1	Pf Dd2 growth -88
C[C@H]1CN([C@@H](C)CO)C(=O)c2cccc(NC(=O)CCCCCC(=O)Nc3ccccc3N)c2O[C@H]1CN(C)CC1CCCCC1	Pf Dd2 growth -83
Cc1ccc(S(=O)(=O)N(C)C[C@@H]2OCCCC[C@@H](C)Oc3ccc(NC(=O)c4ccccc4)cc3C(=O)N([C@@H](C)CO)C[C@@H]2C)cc1	none
C[C@@H]1CN([C@H](C)CO)C(=O)c2c(c3ccccc3n2C)-c2ccccc2CO[C@H]1CN(C)C(=O)c1cc(Cl)cc(Cl)c1	none (no result: GASC1 inh, IDH1 R132H inh)
COc1ccc(C#Cc2ccc([C@H]3[C@@H](CO)N4CCCCN(Cc5ccncc5)C[C@H]34)cc2)cc1	Pf Dd2 growth -83 (no result: IDH1 R132H inh)
CC(C)NC(=O)N1[C@H](C#N)[C@@H](c2ccccc2-c2ccc(F)cc2)[C@@H]1CO	none (no result: IDH1 R132H inh)
COc1ccc2c3c([nH]c2c1)[C@@H](CO)N(Cc1ccccc1Cl)CC31CN(C(=O)C2CC2)C1	none (no result: IDH1 R132H inh)
C[C@H](CO)N1C[C@H](C)[C@H](CN(C)C(=O)c2ccccc2F)Oc2cc(C#CCN(C)C)ccc2S1(=O)=O	none
C[C@@H]1CN([C@H](C)CO)C(=O)c2cccc(NC(=O)CCCCCC(=O)Nc3ccccc3N)c2O[C@H]1CN(C)C(=O)Nc1ccccc1	none
COc1ccc(S(=O)(=O)N(C)C[C@@H]2Oc3c(NC(=O)CCCCCC(=O)Nc4ccccc4N)cccc3C(=O)N([C@@H](C)CO)C[C@@H]2C)cc1	none
COc1ccc(NC(=O)N(C)C[C@H]2OCc3ccccc3-c3c(n(C)c4ccccc34)C(=O)N([C@H](C)CO)C[C@@H]2C)c(OC)c1	Pf Dd2 growth -86 (no result: IDH1 R132H inh)
C/C=C/c1ccc([C@@H]2[C@H](CO)N3C(=O)CN(C(=O)Nc4cccc(OC)c4)C[C@@H]23)cc1	none (no result: IDH1 R132H inh)
Cc1ccc(C(C)C)c(OCC(=O)Nc2cccc3nsnc23)c1	none (no result: Pf Dd2 growth, GASC1 inh)
CCS(=O)(=O)N1CC2(CN(Cc3ccccc3F)[C@@H](CO)c3[nH]c4cc(OC)ccc4c32)C1	Pf Dd2 growth -87 (no result: IDH1 R132H inh)
CCCNC(=O)N1CC2(CCN(S(=O)(=O)c3cccc(OC)c3)CC2)c2c(n(C)c3cc(OC)ccc23)[C@H]1CO	none (no result: IDH1 R132H inh)
C[C@@H]1CCCCO[C@H](CN(C)C(=O)Nc2ccc(C(F)(F)F)cc2)[C@@H](C)CN([C@H](C)CO)C(=O)c2cc(NS(=O)(=O)c3ccccc3)ccc2O1	none
C[C@H](CO)N1C[C@H](C)[C@H](CN(C)S(=O)(=O)c2ccc(F)cc2)Oc2c(NC(=O)CCCCCC(=O)Nc3ccccc3N)cccc2C1=O	Pf Dd2 growth -83 (no result: IDH1 R132H inh)
COc1ccc(NC(=O)N(C)C[C@@H]2Oc3c(NC(=O)Nc4ccccc4)cccc3C(=O)N([C@H](C)CO)C[C@@H]2C)cc1	none (no result: IDH1 R132H inh)
COc1ccc2c3c(n(C)c2c1)[C@H](CO)N(Cc1ccccc1OC)CC31CN(CC2CCOCC2)C1	Pf Dd2 growth -89 (no result: IDH1 R132H inh)
S=C1NN(c2ccccc2)C2=C(CCC2)S1	none (no result: Pf Dd2 growth, GASC1 inh)
CO[C@H]1CN(C)C(=O)c2ccc(NC(=O)C3CCCCC3)cc2OC[C@H](C)N(Cc2cccnc2)C[C@@H]1C	none (no result: IDH1 R132H inh)
COc1cccc(CN2CC3(CN(Cc4ccccn4)C3)c3c([nH]c4cc(OC)ccc34)[C@H]2CO)c1	Pf Dd2 growth -86.9 (no result: IDH1 R132H inh)
C[C@@H]1CN([C@@H](C)CO)C(=O)c2c(c3ccccc3n2C)-c2ccccc2CO[C@H]1CN(C)C(=O)c1cc(Cl)cc(Cl)c1	Pf Dd2 growth -83 (no result: IDH1 R132H inh)
C[C@@H]1CCCCO[C@@H](CN(C)C(=O)Nc2cccc3ccccc23)[C@H](C)CN([C@@H](C)CO)C(=O)c2cc(NC(=O)Nc3ccc(C(F)(F)F)cc3)ccc2O1	none (no result: IDH1 R132H inh)
Cc1ccc(S(=O)(=O)N(C)C[C@@H]2OCCCC[C@H](C)Oc3ccc(NC(=O)c4ccccc4)cc3C(=O)N([C@H](C)CO)C[C@H]2C)cc1	Pf Dd2 growth -81
C[C@H]1CN([C@@H](C)CO)C(=O)c2cccc(NC(=O)CCCCCC(=O)Nc3ccccc3N)c2O[C@@H]1CN(C)CC1CC1	none
C[C@@H]1CN([C@@H](C)CO)C(=O)c2c(c3ccccc3n2C)-c2ccccc2CO[C@H]1CN(C)Cc1cccc(C(F)(F)F)c1	Pf Dd2 growth -92 (no result: IDH1 R132H inh)
COCC(=O)N1CC2(C1)CN(Cc1ccccc1Cl)[C@@H](CO)c1[nH]c3cc(OC)ccc3c12	none (no result: IDH1 R132H inh)
COCC(=O)N1CCC2(CC1)CN(Cc1cccc(OC)c1)[C@H](CO)c1[nH]c3cc(OC)ccc3c12	Pf Dd2 growth inconclusive (no result: IDH1 R132H inh)
Cc1noc(C)c1S(=O)(=O)Nc1ccc2c(c1)C(=O)N([C@H](C)CO)C[C@H](C)[C@H](CN(C)C(=O)NC(C)C)O2	none (no result: IDH1 R132H inh)
COc1ccc2c3c([nH]c2c1)[C@@H](CO)N(Cc1cccc(F)c1)CC31CN(Cc2ccccn2)C1	Pf Dd2 growth inconclusive (no result: IDH1 R132H inh)
CO[C@@H]1CN(C)C(=O)c2cc(NC(C)=O)ccc2OC[C@H](C)N(C(=O)c2ccccc2F)C[C@@H]1C	none
O=C(Nc1ccc(C(F)(F)F)cc1)N1C[C@@H]2N[C@H](C1)C2c1ccc(-c2ccccc2)cc1 (stereo not given in full)	none (no result: IDH1 R132H inh)
Cc1[nH]c2ccccc2c1C(=O)CSc1nc2sc(C)c(C)c2c(=O)n1-c1ccccc1	none (no result: Pf Dd2 growth, GASC1 inh)
C[C@H](CO)N1C[C@H](C)[C@H](CN(C)Cc2ccc(C(=O)Nc3ccccc3N)cc2)Oc2ccc(NS(=O)(=O)c3ccc(F)cc3)cc2CC1=O	Pf Dd2 growth -82
COc1ccc(-c2ccc([C@H]3[C@H](C#N)N(C(=O)c4cccnc4)[C@H]3CO)cc2)cc1	Pf Dd2 growth -90.8 (no result: IDH1 R132H inh)
C[C@@H]1CN([C@@H](C)CO)C(=O)c2cc(NC(=O)Cc3cn(C)c4ccccc34)ccc2O[C@@H]1CN(C)Cc1ccc(C(=O)Nc2ccccc2N)cc1	none
CC(C)C#Cc1ccc([C@@H]2[C@H]3CN(C(=O)c4ccc5c(c4)OCO5)CC(=O)N3[C@H]2CO)cc1	none (no result: IDH1 R132H inh)
O=C(Cc1ccccc1)N1CC(=O)N2[C@H](CO)[C@@H](c3ccc(C#CCc4ccccc4)cc3)[C@H]2C1	none (no result: IDH1 R132H inh)

Screening results deposited in PubChem by Broad Institute.
